Ecoli tolC – growth inhibitors of E. coli tolC mutant, primary screen, strain BW25113 ΔtolC::kan, 384-well; OD615; 65,000 compounds, 2.2% hits; growth inhibition, % at 10 µM (by protocol); AID 573, 2007;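 active means growth inhibition at or above a cutoff equal to the mean over every tested compound plus 3 SD, cut at about 60% in these data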;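 further: growth measured after 20 h incubation at 37 °C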
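signal = optical density read at 615 nm | test system = E. coli ΔtolC::kan strain BW25113 | timing = 20 h compound exposure of bacteria at 37 °C | buffer or medium = LB medium plus 50 µg/mL kanamycin | compound dosing = 10 µM final, single dose | evaluation = % inhibition of E. coli growth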
PLAP activator – PLAP enzyme activators, biochemical, luminescence, HTS; Alkaline phosphatase, placental type (Homo sapiens), P05187; purified PLAP enzyme, luminescent substrate read-out; stronger effect = higher value; activation fold at 20 µM; 96,000 compounds, 1.2% hits; AID 696, 2007; in the data active means activation fold above about 2
Target sequence (P05187 whole entry, looked up): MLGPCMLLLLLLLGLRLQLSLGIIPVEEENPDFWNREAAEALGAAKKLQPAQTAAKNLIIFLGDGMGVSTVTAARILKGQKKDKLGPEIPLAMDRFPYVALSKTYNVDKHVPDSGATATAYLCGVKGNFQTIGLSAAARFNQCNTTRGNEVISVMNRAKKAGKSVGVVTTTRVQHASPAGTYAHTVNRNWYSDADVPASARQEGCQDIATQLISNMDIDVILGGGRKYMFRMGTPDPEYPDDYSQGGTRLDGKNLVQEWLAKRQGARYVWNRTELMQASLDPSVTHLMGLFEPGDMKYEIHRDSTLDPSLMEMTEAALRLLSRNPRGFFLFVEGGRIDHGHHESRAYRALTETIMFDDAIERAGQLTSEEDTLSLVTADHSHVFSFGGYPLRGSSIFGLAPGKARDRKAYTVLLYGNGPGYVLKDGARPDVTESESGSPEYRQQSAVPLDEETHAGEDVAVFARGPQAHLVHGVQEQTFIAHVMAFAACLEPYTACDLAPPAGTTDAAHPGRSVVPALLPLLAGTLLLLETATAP
PostGolgi ctrl – growth inhibition of yeast control strain, primary screen, counter-screen for post-Golgi transport modulator project; efflux-deficient yeast background strain, growth absorbance A615, 16 h; 98,000 compounds, 5% hits; inhibition, % at 10 µM
E coli WT exp – growth inhibitors of wild-type E. coli, primary screen, strain BW25113, expanded library, OD600 | OD600 absorbance | growth inhibition, % at 100 µM | 98,000 compounds, 0.15% hits;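 active means growth inhibition above about 50% at one test dose, limit read from the data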;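 further: growth measured after 20 h incubation at 37 °C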
PostGolgi yeast – phenotypic screen on post-Golgi transport, primary screen; post-Golgi transport phenotypic cell assay; inhibition, % at 10 µM; AID 739, 2007; 98,000 compounds, 0.9% hits;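 further: yeast cells grown in 1536-well plates; yeast grown about 18 h at 30C before absorbance read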
The depositor's hits bear a star; / = no result given. The list is not random: actives were taken first. Their share in the collection is about 7.2%. Unless noted, no stated cut-off is given here; in the data, active means inhibition above about 30%; inactive means the rest.

SMILES | Ecoli tolC | PLAP activator | PostGolgi ctrl | E coli WT exp | PostGolgi yeast
O=S(=O)(c1ccc(NCCc2c[nH]c3ccccc23)nc1)N1CCOCC1 | 10 | 0.8 | 13 | 6 | 3
CCc1c(C)nc2cc(-c3cc(OC)cc(OC)c3)nn2c1N1CCCC1 | 75* | 1.4 | 43* | -29 | 1
CCN(CC(=O)Nc1cccc(Br)c1)Cc1nc2ccccc2c(=O)[nH]1 | / | 0.9 | 1 | 1 | 3
CCCCCOc1ccc(Cl)cc1CN1CCOCC1 | -2 | 1.6 | 26 | 1 | 58*
Oc1c(I)cc(Cl)c2cccnc12 | 13 | / | / | / | /
O=C(CCC(=O)OCC(=O)c1ccc(Br)cc1)NC1CCCCC1 | / | 0.9 | 37* | -5 | -4
COc1ccc(/C=N/NC(=O)c2nc(-c3ccccc3)cc(-c3ccccc3)n2)cc1 | / | 1 | 31* | -21 | 8
CCCn1c(NC(=O)c2ccc(C)cc2)nc2ccccc21 | 0 | 0.8 | 0 | -7 | -8
N#Cc1c(N2CCCCC2)nc(N)c2c(N)nc3c(c12)CC(c1ccccc1)O3 (centres undefined) | / | 1.3 | 53* | -10 | 0
CCCCOC1(c2ccccc2)NC(=S)NN=C1c1ccccc1 (centres undefined) | / | 0.9 | 11 | 8 | -3
CCOC(=O)c1c(CN2CCCCC2C)oc2ccc(OC)cc12 (centres undefined) | / | 1.4 | -1 | 10 | 30*
Fc1cccc(Cl)c1CSc1nnc(COc2cccc3cccnc23)o1 | 57 | 1.1 | 62* | -17 | 4
CCOc1ccc(NC(=O)N(C2CCCCC2)C(C)c2ccncc2)cc1 (centres undefined) | -17 | 1.6 | 23 | -3 | 23
CC(/C=C1\SC(=O)N(CC(=O)Nc2cccc(O)c2)C1=O)=C\c1ccccc1 | / | 1.2 | 31* | -7 | 0
Cc1oc2c(c1C(=O)NCc1cc(C(=O)O)co1)CCCC2 | -15 | 1.4 | 0 | -3 | 4
COC(=O)C(=Cc1ccc(OCc2ccc([N+](=O)[O-])cc2)c(OC)c1)C(=O)OC | / | 0.9 | 12 | -5 | -5
CCOc1ccc(NC(=O)C2=C(C)C(=O)OC23CCC(C)CC3)cc1 (centres undefined) | / | 1.5 | 3 | 3 | -2
CC(=O)N(/N=C1\Sc2ccccc2C1=O)c1ccccc1 | / | 0.8 | 5 | -13 | 2
CCN1C(=O)c2cccc3c(S(=O)(=O)Nc4ccc(OC)cc4OC)ccc1c23 | 9 | 1.1 | 19 | -13 | -4
O=C(c1cccc(-c2nnc(-c3ccccc3)o2)c1)N1CCCCC1 | 23 | 1.1 | 31* | -4 | 7
Cc1cc(C)cc(NC(=O)c2snc3c(=O)[nH]cnc23)c1 | / | 1 | 7 | -3 | -6
CCCCc1ccc(NC(=O)CSCc2cc(=O)[nH][nH]2)cc1 | / | 2.3* | 7 | -6 | 10
O=C(NCC(c1cccnc1)N1CCN(c2ccc(F)cc2)CC1)c1cccc(Cl)c1 (centres undefined) | 6 | 1.3 | 91* | 3 | 77*
CCOC(=O)N1CCc2c(sc(NC(=O)c3ccc(Cl)s3)c2C(N)=O)C1 | 73* | 1.2 | 22 | -4 | 3
CC(C)Oc1ccc(C(=O)NC2(C(F)(F)F)N=C3SCCN3C2=O)cc1 (centres undefined) | / | 1.1 | 26 | 1 | 4
SMILES | Ecoli tolC | PLAP activator | PostGolgi ctrl | E coli WT exp | PostGolgi yeast
N#Cc1c(/N=C/c2ccco2)oc(-c2ccccc2)c1-c1ccccc1 | 77* | 0.9 | 28 | -4 | -5
CC1Oc2ccccc2N(CC(=O)c2ccccc2)C1=O (centres undefined) | -4 | 0.9 | -1 | -1 | 1
C=CCSc1nnc(-c2cc(Br)ccc2N)c(=O)[nH]1 | 12 | 1.1 | 4 | -10 | 7
CC1CCC(C(C)C)C(OCC(O)CN2CCN(Cc3ccccc3)CC2)C1 (centres undefined) | / | 1.4 | 30* | 18 | 103*
COC(=O)C(NC(=O)c1ccc(Cl)cc1)(Nc1nc(C)cs1)C(F)(F)F (centres undefined) | / | 1 | 19 | 8 | -13
Cc1ccc(-c2[nH]c3ccccc3c2C(C[N+](=O)[O-])c2ccco2)cc1 (centres undefined) | / | 1.2 | 30* | -8 | 3
Clc1ccc(Nc2nc(NCCN3CCOCC3)nc(N3CCOCC3)n2)cc1 | -19 | 1.6 | 11 | -2 | 4
CN(C)c1ccnc(-n2cccc2/C=N/OCc2ccc(F)cc2Cl)c1C#N | / | 1.8 | 34* | -15 | -8
CC(=O)Nc1cc(C(C)(C)C)c(O)c(C(C)(C)C)c1 | / | 1.4 | 33* | 0 | -8
Cc1ccc2c(c1)N(CC(=O)NCc1cccs1)C(=O)CO2 | -12 | 0.9 | 1 | 2 | -1
COC(=O)c1ccccc1NC(=O)c1ccc(COc2ccc3c(c2)CCC3)cc1 | / | 0.9 | 8 | -9 | -3
Nc1nonc1-c1nc2ccccc2n1Cc1ccccc1 | 7 | 0.8 | 42* | -1 | -8
COC(=O)Cc1[nH]nc2c1C(C1C=CCCC1)C(C#N)=C(N)O2 (centres undefined) | 5 | 2* | 0 | 2 | -6
CCC1CCCCN1C(=O)c1cc(-c2ccc(Cl)c(Cl)c2)on1 (centres undefined) | 100* | / | 28 | -9 | -3
O=C(O)c1ccc(N2CCCCC2)cc1 | -17 | 1.1 | -7 | 3 | 31*
COc1ccc(N(CC(O)Cn2nnc3ccccc32)S(=O)(=O)c2ccc(C)cc2)cc1 (centres undefined) | 28 | 1.7 | -1 | -8 | -7
N#Cc1nc(COc2ccccc2Cl)oc1NCc1ccc(F)cc1 | 16 | 0.9 | 12 | -7 | 16
CCOc1ccc2nc(NC(=O)c3cnc(C)cn3)sc2c1 | / | 2.6* | -6 | -12 | -4
CCn1cc(SCC(=O)NCc2ccc3c(c2)OCO3)c2ccccc21 | 17 | 0.9 | 36* | 4 | -5
CN1CCN(c2ccc(NC(=O)c3cccc(OCc4ccccc4)c3)cc2)CC1 | 8 | 1.2 | 39* | -8 | 0
Cc1cccc(-n2c(=O)c3c(n4cnnc24)-c2ccccc2CC32CCCCC2)c1 | / | 1.3 | 46* | -9 | -18
Cc1cc(C)cc(NC(=O)CSc2nc3c(c(=O)n2C)SC(C)C3)c1 (centres undefined) | 5 | 0.9 | -3 | 2 | 15
O=C(OCn1nnc2ccccc2c1=O)c1cc2ccccc2o1 | 7 | / | / | / | /
COc1ccc(Oc2nc(C)cc(C)c2C#N)cc1 | 3 | 1.4 | 10 | 10 | -1
CCc1cc(-c2n[nH]c(=S)n2-c2ccccc2C)cs1 | / | 1.2 | -1 | 7 | -8
